Experimental data as given in the array DNA melting data of Ke et al. (doi:10.1101/2024.01.08.574731).

Tests used:
[1] = melting temperature; fluorescence melt of hairpins on a sequencing array, two-state fit, raised by 9.35 °C to match UV melts; settings: sodium 0.088 M
Outline: (§1)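 Cy3 fluorescence of library hairpins on a sequenced MiSeq flow cell, with annealed Cy3 and quencher oligos, was imaged in 50 mM Na-HEPES pH 8.0, 25 mM NaCl in 2.5 °C steps up to 60 °C. Signals were normalised to pre-quench Cy3 and to control variants. Melting temperature and folding enthalpy came from bootstrapped two-state fits, inverse-variance combined over four replicates. Fitted temperatures were raised by 9.35 °C to match UV melts.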

[2] = folding enthalpy; higher = less favourable; fluorescence melt of hairpins on a sequencing array, two-state fit; settings: sodium 0.088 M
Outline: as §1

| Sequence | Tm [1] [°C] | folding enthalpy [2] [kcal/mol] |
| --- | --- | --- |
| GATCTTAAAAAAGATC ((((((....)))))) | 33.7 | -20.3 |
| GATCCACAGTTGGATC ((((((....)))))) | 49.3 | -41 |
| GGGCTCCGAAAGGATCCC (((.(((....))).))) | 53.5 | -44.4 |
| GTTGGACGAAAGTCGAAC (((.(((....))).))) | 49.1 | -16.8 |
| GAGTCAGAAATGACTC ((((((....)))))) | 54.6 | -25 |
| GCGGGTTGCCGC ((((....)))) | 57.2 | -19.8 |
| GATCCCGAAAGGGTTATC ((((((....)))..))) | 27.5 | -8.18 |
| GTTTATGGAAACATAGAC ((.((((....)))).)) | 32.2 | -23.7 |
| GATATCGGAAACGATACC (.(((((....))))).) | 33.7 | -17.3 |
| GCTCTACGAAAGTACAGC (((.(((....))).))) | 35.5 | -21.5 |
| GGGTTCGAAAGAATCCC ((((((....))).))) | 52 | -29 |
| GCGAAGCGAAAGCTTGGC ((.((((....)))).)) | 52 | -18.1 |
| GTGGCTGGAAACAACCAC ((((.((....)).)))) | 45.8 | -34.4 |
| GTCCGTGGAAACATGGGC (.((.((....)).)).) | 44.9 | -24.9 |
| GCGCCGCGAAAGCCACGC (((..((....))..))) | 50.1 | -17.4 |
| CGGCCGGAAACGGACCCG ((((((....)))..))) | 38.8 | -12.1 |
| GGTGGCGAAAGCCTCACC ((((((....)))..))) | 45.2 | -12.7 |
| GGCACGGGAAACCGTGTC (.(((((....))))).) | 59.2 | -34.6 |
| GACCAAACGAAAGTTGTC (((..(((....)))))) | 31 | -13.8 |
| GCGTTCCAACGC ((((....)))) | 55.6 | -27.7 |
| GCATCAGGAAACTGGTGC (((.(((....))).))) | 53.4 | -40.9 |
| GCCTCCGAAAGGAAAGGC ((((((....)))..))) | 53 | -29.6 |
| GCTATGCGAAAGCATCGC ((.((((....)))).)) | 55.3 | -22.5 |

| Sequence | Tm [1] [°C] | folding enthalpy [2] [kcal/mol] |
| --- | --- | --- |
| GACCTTACGAAAGTAGTC (((..(((....)))))) | 25.2 | -11 |
| GTTCGTGGAAACATGGAC ((.(.((....)).).)) | 34.7 | -16.1 |
| GATCGCAAATGCGATC ((((((....)))))) | 68 | -40.5 |
| GTTGGATCGAAAGATAAC (((..(((....)))))) | 27.3 | -6.79 |
| GCCATGCGAAAGCACCGC ((..(((....)))..)) | 24.1 | -8.84 |
| GCTGACCGAAAGGTGAGC (((.(((....))).))) | 55.4 | -38.4 |
| GCCTATCGAAAGATTGGC (((.(((....))).))) | 53.4 | -35.2 |
| GGTTGAGCGAAAGCTACC (((..(((....)))))) | 42.4 | -13.1 |
| GGTGCCGAAAGGCCGACC ((((((....)))..))) | 41.9 | -14.1 |
| GGGGAGGGAAACCTCTCC ((.((((....)))).)) | 51.8 | -34.1 |
| GCTCCGCGAAAGCGACGC ((..(((....)))..)) | 42.6 | -18.4 |
| GATCTATTCGTAGATC ((((((....)))))) | 44.8 | -33.5 |
| GACAACGAAAGTTGTGTC ((((((....)))..))) | 50.6 | -14.7 |
| GGTAAAGGAAACTTTGCC ((.((((....)))).)) | 42.6 | -28.6 |
| GCTCACGAAAGTGGAGC ((((((....))).))) | 59 | -27.5 |
| GATCAAGATCTTGATC ((((((....)))))) | 49.9 | -47.1 |
| GACACCGAAAGGTCAGTC ((((((....)))..))) | 35.9 | -12.5 |
| GACTACCCGAAAGGGGTC (((..(((....)))))) | 38.3 | -11.3 |
| GCAATCGAAAGATAGTGC ((((((....)))..))) | 32 | -22.9 |
| GACGGAGCGAAAGCTGTC (((..(((....)))))) | 41.8 | -18.9 |
| GCCGCCGAAAGGCTTGGC ((((((....)))..))) | 54.5 | -21 |
| GGTTTCGGAAACGGAACC ((((.((....)).)))) | 52.6 | -45 |
| GACCCCGGAAACGAGGCC (.((.((....)).)).) | 27.5 | -15 |

| Sequence | Tm [1] [°C] | folding enthalpy [2] [kcal/mol] |
| --- | --- | --- |
| GCGCGGCGAAAGCTTCGC (((..((....))..))) | 55.8 | -20.8 |
| GCGTGATACGC ((((...)))) | 55.4 | -22.2 |
| GATCCCTGAGGGATC ((((((...)))))) | 59.6 | -34.7 |
| CGCCCCCGGAAACGGGCG (((..(((....)))))) | 54.3 | -13.8 |
| GATCAGTATGCTGATC ((((((....)))))) | 55.2 | -36.1 |
| GTTTGGAAACAAAC (((((....))))) | 45.6 | -24.5 |
| GTTTAGACGAAAGTCAAC (((..(((....)))))) | 30.4 | -9.97 |
| GGTGTCGCGAAAGCGACC (((..(((....)))))) | 54 | -7.75 |
| GCACACGGAAACGCATGC (((..((....))..))) | 26.4 | -12.7 |
| GATCTGAGCCAGATC ((((((...)))))) | 47 | -41.7 |
| GTCCGTCCGAAAGGAGAC (((..(((....)))))) | 29.1 | -11.8 |
| GTTTCTCGAAAGAGAAC (((.(((....)))))) | 42.4 | -17.1 |
| GGTATTGGAAACAATACC (((((((....))))))) | 56.9 | -43.7 |
| GAGATCGGAAACGATCCC (.(((((....))))).) | 42.9 | -12.9 |
| GCTCAACGAAAGTTCAGC (((.(((....))).))) | 37.6 | -23.6 |
| GGTGTTCGAAAGAAAACC (((.(((....))).))) | 45.2 | -25.3 |
| GATCGCCCGTGCGATC ((((((....)))))) | 64 | -33.7 |
| GATTCGCGAAAGCGATC (((.(((....)))))) | 44.5 | -11.6 |
| GCTCTATCGAAAGATAGC (((..(((....)))))) | 30.2 | -13.6 |
| GACTTGCGAAAGCAGTC (((.(((....)))))) | 51.9 | -17.4 |
| GACTTAGAAATAAGTC ((((((....)))))) | 43.8 | -30 |
| GCCGTCGAAAGACTAGGC ((((((....)))..))) | 52.8 | -35.5 |
| GTAACACGAAAGTGATAC (((.(((....))).))) | 46.8 | -25.5 |

| Sequence | Tm [1] [°C] | folding enthalpy [2] [kcal/mol] |
| --- | --- | --- |
| GCACAAGGAAACTTATGC (((.(((....))).))) | 29.4 | -18.7 |
| GCTAGAGGAAACTCTAAC (.(((((....))))).) | 24.8 | -9.45 |
| GGAAGCGAAAGCTCGTCC ((((((....)))..))) | 29.5 | -11.6 |
| GGTACATCGAAAGATACC (((..(((....)))))) | 29.7 | -11.5 |
| GTACTCACGAAAGTGTAC (((..(((....)))))) | 31.9 | -11 |
| GCGACCGAAAGGTGTCGC ((((((....)))..))) | 59 | -35.5 |
| GGCTACGGAAACATAGCC (((((.(....).))))) | 43.8 | -28.8 |
| GAATCGAAAGATTC (((((....))))) | 50.9 | -27.4 |
| GGCGTTCGAAAGAAAGCC (((.(((....))).))) | 56.8 | -34.1 |
| GACTTGCGAAAGCATGTC (((.(((....))).))) | 55.8 | -25.2 |
| GCCACCGAAAGGTCAGGC ((((((....)))..))) | 48.4 | -23.1 |
| GATCTCCTAGAGATC ((((((...)))))) | 53 | -35.1 |
| GGCGCCGAAAGGCAAGCC ((((((....)))..))) | 63.8 | -21.7 |
| GCCATAGGAAACTATGAC (.(((((....))))).) | 34.1 | -18.2 |
| GCCACGCGAAAGCCGGGC (((..((....))..))) | 58 | -24.1 |
| GACCGCGAAAGCGTGTC ((((((....))).))) | 63.5 | -21.2 |
| GCCGTAGGAAACTATGGC (((.(((....))).))) | 51.3 | -34 |
| GCACTCGAAAGAGGATGC ((((((....)))..))) | 40.1 | -22.4 |
| GATCTAGATGTAGATC ((((((....)))))) | 39.8 | -27.9 |
| GATCCGTCTCGGATC ((((((...)))))) | 59.7 | -42.8 |
| GATCGCGGGGCGATC ((((((...)))))) | 68 | -29.8 |
| GCTAAGCGAAAGCCCAGC (((..((....))..))) | 34.5 | -16.8 |
| GCTGATGGAAACATCAGC (((((((....))))))) | 67.6 | -43.5 |
